The target of the assay is T1, OR52D1 (Homo sapiens) (UniProt Q9H346).
T1 sequence (whole entry): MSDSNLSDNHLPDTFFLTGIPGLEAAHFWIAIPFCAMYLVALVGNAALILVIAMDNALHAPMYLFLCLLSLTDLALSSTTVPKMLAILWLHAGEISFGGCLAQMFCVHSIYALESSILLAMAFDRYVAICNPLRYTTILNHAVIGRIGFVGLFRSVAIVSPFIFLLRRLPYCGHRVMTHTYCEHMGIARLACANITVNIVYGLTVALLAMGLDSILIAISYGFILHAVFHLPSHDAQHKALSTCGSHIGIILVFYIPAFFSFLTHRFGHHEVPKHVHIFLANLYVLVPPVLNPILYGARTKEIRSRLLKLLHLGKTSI
The following applies: stereoisomer not certain. The method, boiled down:
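Values were gathered from published papers (main text and supplementary material), with extra details requested from the original authors when needed, and checked for typos and inconsistencies. Each receptor–molecule pair is called responsive (active) if the original authors judged the measured signal statistically different from baseline, and non-responsive (inactive) otherwise. Assay methods varied by source, often transient mammalian cell-line luciferase assays. Recorded details include cell line, G-protein, co-transfected protein and tags.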
Take `CCCCCC(=O)CC`: the “odorant receptor agonist call” value is “active”.
Consider `CCCCCC(=O)OCC`, for which the “odorant receptor agonist call” value is “active”.
Under `O=C(O)C=Cc1ccccc1` stands “active”.
As to `CCCCCCC(C)=O`, the “odorant receptor agonist call” value was “inactive”.
To `CCCCCCC(=O)[O-].[H+]` belongs “active”.
Turning to `CCCCCCCC(=O)OC`, the “odorant receptor agonist call” value was “inactive”.
For `CCCCCCCC(C)=O`, the “odorant receptor agonist call” value was “inactive”.
For the molecule `CCCCCCCCCO`, the “odorant receptor agonist call” value is “active”.
On to `CCCCCCO`, for which the “odorant receptor agonist call” value is “inactive”.
For the molecule `CCCCCC=O`, the “odorant receptor agonist call” value was “inactive”.
As to `CC(=O)CCC=C(C)C`, the “odorant receptor agonist call” value was “active”.
Under `OCc1ccccc1` stands “active”; under `CCOC(=O)C(C)C`, “inactive”.
Under `CC12CCC(CC1=O)C2(C)C` (configuration not stated) stands “inactive”; under `CCCCCCCCCCO`, “inactive”; under `CCCCCCC(=O)OC`, “active”.
To `CSC` belongs “inactive”; to `CCCCCCCCO`, “inactive”; to `CC(C)=CCCC(C)CC=O` (configuration not stated), “inactive”.
For the molecule `CC1CCC(C(C)C)C(=O)C1` (configuration not stated), the “odorant receptor agonist call” value was “inactive”.
To `COc1ccccc1` belongs “active”; to `COc1nccnc1CC(C)C`, “active”; to `CCCCCCCCC(C)=O`, “active”.
With `CCCC(=O)SC`, the “odorant receptor agonist call” value is “active”.
Under `CCCCOC(=O)CCC` stands “active”; under `CC(=O)OCCC(C)C`, “active”; under `Cc1cnccn1`, “inactive”.

The values above are taken from the M2OR odorant receptor database.
